Measured values reported in ChEMBL document CHEMBL4689842, “EUbOPEN Chemogenomics Library wave 1” (2021).

System: U2OS
Test: Multiplex assay against U2OS
Format: toxicity, cell-based
Conditions: human
In short: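 Phenotypes for tubulin, mitochondrial mass and membrane permeability are expressed as per cents of healthy-nucleus cells. Cells were stained live at seeding with Hoechst33342, BioTracker Green Microtubule Cytoskeleton Dye, MitoTracker Red and Annexin V Alexa Fluor 680, then imaged after compound addition on a CQ1 microscope at 37°C and 5% CO2. Machine-learning gating in CellPathfinder separated Hoechst high-intensity objects from normal cells, divided normal cells by nuclear state (healthy, pyknosed, fragmented) and divided pyknosed cells into mitotic or apoptotic.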

[1] = 12 h, 1 µM, compound concentration 1 uM, replicate 1
[2] = 12 h, 1 µM, compound concentration 1 uM, replicate 2
[3] = 12 h, 10 µM, compound concentration 10 uM, replicate 1
[4] = 12 h, 10 µM, compound concentration 10 uM, replicate 2
[5] = 24 h, 1 µM, compound concentration 1 uM, replicate 1
[6] = 24 h, 1 µM, compound concentration 1 uM, replicate 2
[7] = 24 h, 10 µM, compound concentration 10 uM, replicate 1
[8] = 24 h, 10 µM, compound concentration 10 uM, replicate 2
[9] = 48 h, 1 µM, compound concentration 1 uM, replicate 1
[10] = 48 h, 1 µM, compound concentration 1 uM, replicate 2
[11] = 48 h, 10 µM, compound concentration 10 uM, replicate 1
[12] = 48 h, 10 µM, compound concentration 10 uM, replicate 2

SMILES: Cc1ccc(S(=O)(=O)NC2c3ccccc3Oc3ccccc32)cc1
- Population Apoptotic (%) [1]: 47%
- Population Fragmented Nuclei (%) [1]: 11%
- Population Healthy Nuclei (%) [1]: 77%
- Population Hoechst High Intensity Objects (%) [1]: 5%
- Population Membrane Permeable-Phenotype (%) [1]: 6%
- Population Mitochondria Different-Phenotype (%) [1]: 5%
- Population Mitotic Cells (%) [1]: 52%
- Population Normal (%) [1]: 94%
- Population Pyknosed Nuclei (%) [1]: 10%
- Population Tubulin-Different-Phenotype (%) [1]: 5%
- Total Cell Count [1]: 216
- Population Apoptotic (%) [2]: 0%
- Population Fragmented Nuclei (%) [2]: 10%
- Population Healthy Nuclei (%) [2]: 76%
- Population Hoechst High Intensity Objects (%) [2]: 4%
- Population Membrane Permeable-Phenotype (%) [2]: 0%
- Population Mitochondria Different-Phenotype (%) [2]: 16%
- Population Mitotic Cells (%) [2]: 100%
- Population Normal (%) [2]: 95%
- Population Pyknosed Nuclei (%) [2]: 12%
- Population Tubulin-Different-Phenotype (%) [2]: 2%
- Total Cell Count [2]: 49
- Population Apoptotic (%) [3]: 71%
- Population Fragmented Nuclei (%) [3]: 84%
- Population Healthy Nuclei (%) [3]: 12%
- Population Hoechst High Intensity Objects (%) [3]: 7%
- Population Membrane Permeable-Phenotype (%) [3]: 71%
- Population Mitochondria Different-Phenotype (%) [3]: 28%
- Population Mitotic Cells (%) [3]: 28%
- Population Normal (%) [3]: 92%
- Population Pyknosed Nuclei (%) [3]: 2%
- Population Tubulin-Different-Phenotype (%) [3]: 68%
- Total Cell Count [3]: 507
- Population Apoptotic (%) [4]: 95%
- Population Fragmented Nuclei (%) [4]: 42%
- Population Healthy Nuclei (%) [4]: 34%
- Population Hoechst High Intensity Objects (%) [4]: 6%
- Population Membrane Permeable-Phenotype (%) [4]: 44%
- Population Mitochondria Different-Phenotype (%) [4]: 0%
- Population Mitotic Cells (%) [4]: 4%
- Population Normal (%) [4]: 93%
- Population Pyknosed Nuclei (%) [4]: 23%
- Population Tubulin-Different-Phenotype (%) [4]: 50%
- Total Cell Count [4]: 106
- Population Apoptotic (%) [5]: 59%
- Population Fragmented Nuclei (%) [5]: 57%
- Population Healthy Nuclei (%) [5]: 25%
- Population Hoechst High Intensity Objects (%) [5]: 0%
- Population Membrane Permeable-Phenotype (%) [5]: 11%
- Population Mitochondria Different-Phenotype (%) [5]: 17%
- Population Mitotic Cells (%) [5]: 40%
- Population Normal (%) [5]: 100%
- Population Pyknosed Nuclei (%) [5]: 16%
- Population Tubulin-Different-Phenotype (%) [5]: 5%
- Total Cell Count [5]: 132
- Population Apoptotic (%) [6]: 25%
- Population Fragmented Nuclei (%) [6]: 5%
- Population Healthy Nuclei (%) [6]: 88%
- Population Hoechst High Intensity Objects (%) [6]: 7%
- Population Membrane Permeable-Phenotype (%) [6]: 7%
- Population Mitochondria Different-Phenotype (%) [6]: 15%
- Population Mitotic Cells (%) [6]: 75%
- Population Normal (%) [6]: 92%
- Population Pyknosed Nuclei (%) [6]: 6%
- Population Tubulin-Different-Phenotype (%) [6]: 13%
- Total Cell Count [6]: 65
- Population Apoptotic (%) [7]: 71%
- Population Fragmented Nuclei (%) [7]: 69%
- Population Healthy Nuclei (%) [7]: 27%
- Population Hoechst High Intensity Objects (%) [7]: 6%
- Population Membrane Permeable-Phenotype (%) [7]: 34%
- Population Mitochondria Different-Phenotype (%) [7]: 18%
- Population Mitotic Cells (%) [7]: 28%
- Population Normal (%) [7]: 93%
- Population Pyknosed Nuclei (%) [7]: 2%
- Population Tubulin-Different-Phenotype (%) [7]: 19%
- Total Cell Count [7]: 321
- Population Apoptotic (%) [8]: 100%
- Population Fragmented Nuclei (%) [8]: 10%
- Population Healthy Nuclei (%) [8]: 68%
- Population Hoechst High Intensity Objects (%) [8]: 4%
- Population Membrane Permeable-Phenotype (%) [8]: 20%
- Population Mitochondria Different-Phenotype (%) [8]: 14%
- Population Mitotic Cells (%) [8]: 0%
- Population Normal (%) [8]: 95%
- Population Pyknosed Nuclei (%) [8]: 21%
- Population Tubulin-Different-Phenotype (%) [8]: 43%
- Total Cell Count [8]: 84
- Population Apoptotic (%) [9]: 50%
- Population Fragmented Nuclei (%) [9]: 8%
- Population Healthy Nuclei (%) [9]: 85%
- Population Membrane Permeable-Phenotype (%) [9]: 0%
- Population Mitochondria Different-Phenotype (%) [9]: 7%
- Population Mitotic Cells (%) [9]: 50%
- Population Pyknosed Nuclei (%) [9]: 6%
- Population Tubulin-Different-Phenotype (%) [9]: 3%
- Total Cell Count [9]: 429
- Population Apoptotic (%) [10]: 25%
- Population Fragmented Nuclei (%) [10]: 5%
- Population Healthy Nuclei (%) [10]: 90%
- Population Hoechst High Intensity Objects (%) [10]: 2%
- Population Membrane Permeable-Phenotype (%) [10]: 10%
- Population Mitochondria Different-Phenotype (%) [10]: 18%
- Population Mitotic Cells (%) [10]: 75%
- Population Normal (%) [10]: 97%
- Population Pyknosed Nuclei (%) [10]: 4%
- Population Tubulin-Different-Phenotype (%) [10]: 10%
- Total Cell Count [10]: 93
- Population Apoptotic (%) [11]: 44%
- Population Fragmented Nuclei (%) [11]: 11%
- Population Healthy Nuclei (%) [11]: 82%
- Population Hoechst High Intensity Objects (%) [11]: 3%
- Population Membrane Permeable-Phenotype (%) [11]: 3%
- Population Mitochondria Different-Phenotype (%) [11]: 12%
- Population Mitotic Cells (%) [11]: 55%
- Population Normal (%) [11]: 96%
- Population Pyknosed Nuclei (%) [11]: 6%
- Population Tubulin-Different-Phenotype (%) [11]: 12%
- Total Cell Count [11]: 155
- Population Apoptotic (%) [12]: 75%
- Population Fragmented Nuclei (%) [12]: 7%
- Population Healthy Nuclei (%) [12]: 84%
- Population Hoechst High Intensity Objects (%) [12]: 4%
- Population Membrane Permeable-Phenotype (%) [12]: 17%
- Population Mitochondria Different-Phenotype (%) [12]: 14%
- Population Mitotic Cells (%) [12]: 25%
- Population Normal (%) [12]: 95%
- Population Pyknosed Nuclei (%) [12]: 7%
- Population Tubulin-Different-Phenotype (%) [12]: 37%
- Total Cell Count [12]: 109
